The results in this text go back to ChEMBL document CHEMBL2046337, “Inhibitors for Bacterial Cell-Wall Recycling” (ACS Med Chem Lett, 2012).

One series concerns the target Beta-hexosaminidase (Pseudomonas aeruginosa (strain ATCC 15692 / PAO1 / 1C / PRS 101 / LMG12228), UniProt Q9HZK0). Description: Competitive inhibition of Pseudomonas aeruginosa PAO1 NagZ using PNP-GlcNAc as substrate assessed as release of 4-nitrophenolate ion after 4 mins by spectrophotometric analysis. The method in brief: (§1)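 His-tagged NagZ, purified by Ni-affinity, at 40 nM in PBS pH 7.4 (500 µL reaction). Substrate was PNP-GlcNAc at 0.1–1 mM. 4-Nitrophenolate release was followed at 400 nm for 4 min at 25 °C, in triplicate.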

The target in series [1] is Beta-hexosaminidase (Pseudomonas aeruginosa (strain ATCC 15692 / PAO1 / 1C / PRS 101 / LMG12228)) (UniProt Q9HZK0). Description: Inhibition of Pseudomonas aeruginosa PAO1 NagZ using PNP-GlcNAc as substrate assessed as release of 4-nitrophenolate ion after 4 mins by spectrophotometric analysis. The method in brief:
as §1

In series [2] the target is T1, Membrane-bound lytic murein transglycosylase B (Escherichia coli (strain K12), UniProt P41052).
T1 sequence (P41052 whole entry): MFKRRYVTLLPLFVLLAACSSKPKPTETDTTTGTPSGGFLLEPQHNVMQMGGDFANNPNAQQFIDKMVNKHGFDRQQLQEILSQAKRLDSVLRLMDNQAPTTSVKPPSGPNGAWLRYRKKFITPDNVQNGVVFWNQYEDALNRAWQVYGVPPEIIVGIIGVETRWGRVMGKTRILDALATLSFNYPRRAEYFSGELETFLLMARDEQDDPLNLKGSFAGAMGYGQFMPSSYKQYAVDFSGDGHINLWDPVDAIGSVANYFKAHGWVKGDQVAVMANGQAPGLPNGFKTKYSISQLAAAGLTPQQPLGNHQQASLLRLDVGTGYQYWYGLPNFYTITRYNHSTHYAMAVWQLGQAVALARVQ
Nature of the series: Binding affinity to Escherichia coli K12 MG1655 His6x-tagged MltB lytic transglycosylase assessed as intrinsic fluorescence of tryptophan and/or tyrosine residues of enzyme. Details: species or system Escherichia coli K-12. The gist of the method:
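MltB at 0.25 μM in 50 mM HEPES pH 7.6, 0.20 M NaCl, Brij-35, titrated with aliquots of 42 mM aqueous compound stock; equilibrated at 25 °C with stirring after each addition. Emission read at 334.06 nm (excitation 280 nm, scan 290-450 nm), corrected for dilution. Kd from fit to one-site saturation model, with or without a non-specific binding term.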

Series [3] can be described thus: Activity at NagZ expressed in Escherichia coli BL21 DE3 after 35 mins by HPLC analysis.
Series [4] in a line: Ratio of Kcat to Km for NagZ expressed in Escherichia coli BL21 DE3 after 35 mins by HPLC analysis.
Substrate in series [5]: CO[C@@H]1O[C@H](CO)[C@@H](O[C@@H]2O[C@H](CO)[C@@H](O)[C@H](O)[C@H]2NC(C)=O)[C@H](O[C@H](C)C(=O)N[C@@H](C)C(=O)N[C@H](CCC(=O)N[C@@H](CCC[C@@H](N)C(=O)O)C(=O)N[C@H](C)C(=O)N[C@H](C)C(=O)O)C(=O)O)[C@H]1NC(C)=O
Nature of the series: Activity at Pseudomonas aeruginosa PAO1 NagZ after 35 mins by HPLC analysis. The gist of the method:
(§2)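 His-tagged NagZ (pET28a, expressed in E. coli BL21 star (DE3), Ni-affinity purified) at 40 nM in PBS pH 7.4. Substrate was GlcNAc-anhMurNAc-pentapeptide or GlcNAc-MurNAc-pentapeptide at 0.15–0.9 mM, 25 °C, 35 min. Reactions were stopped with two volumes of 0.075% TFA. Substrate and product were quantified by C18 reversed-phase HPLC against an internal standard (Nα,Nε-diacetyl-L-Lys-D-Ala-D-Ala).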

Substrate in series [6]: CO[C@@H]1O[C@H](CO)[C@@H](O[C@@H]2O[C@H](CO)[C@@H](O)[C@H](O)[C@H]2NC(C)=O)[C@H](O[C@H](C)C(=O)N[C@@H](C)C(=O)N[C@H](CCC(=O)N[C@@H](CCC[C@@H](N)C(=O)O)C(=O)N[C@H](C)C(=O)N[C@H](C)C(=O)O)C(=O)O)[C@H]1NC(C)=O
Description: Ratio of Kcat to Km for Pseudomonas aeruginosa PAO1 NagZ after 35 mins by HPLC analysis. The method in brief:
as §2

The source made the active and inactive calls. The rule behind the calls is not given here.

As to `CC(=O)N[C@H]1CN[C@H](CO)[C@@H](O)[C@@H]1O[C@H](C)C(=O)O`, on Beta-hexosaminidase, the Ki (usually the dissociation constant of the complex between target and ligand, obtained from inhibition or displacement) worked out at 51 µM. Further, in series [1], the inhibition result was “Active”. Besides, the Kd (as a rule, the free concentration of one partner at which half of the binding sites on the other are occupied at equilibrium, for simple one-to-one binding) in series [2] was determined as 1000 µM.

`CC(=O)N[C@H]1CN[C@H](CO)[C@@H](O)[C@@H]1O`: on Beta-hexosaminidase, the Ki worked out at 0.3 µM. In addition, the Kd in series [2] is 174 µM.

Consider `CC(=O)N[C@H]1[C@H](O[C@H]2[C@H](O[C@H](C)C(=O)N[C@@H](C)C(=O)N[C@H](CCC(=O)N[C@@H](CCC[C@@H](N)C(=O)O)C(=O)N[C@H](C)C(=O)N[C@H](C)C(=O)O)C(=O)O)[C@@H](NC(C)=O)[C@@H]3OC[C@H]2O3)O[C@H](CO)[C@@H](O)[C@@H]1O`, for which, in series [3], the Km (commonly the substrate concentration at which the rate is half of its maximum) was 104 µM; the turnover number (kcat) (in general, the number of substrate molecules converted per active site and unit of time at saturation) came to 6.6 s⁻¹. For the same molecule, the kcat/Km in series [4] stood at 6.3 ×10⁴ /M/s.

As for `CC(=O)N[C@H]1CN[C@H](CO)[C@@H](O)[C@@H]1O[C@H](C)C(=O)N[C@@H](C)C(=O)O`, at Beta-hexosaminidase, the Ki worked out at 35 µM. The inhibition entry in series [1] was “Active”. Besides, the Kd in series [2] was 189 µM.

As to `CC(=O)N[C@H]1CN[C@H](CO)[C@@H](O)[C@@H]1O[C@H](C)C(=O)N[C@@H](C)C(=O)N[C@H](CCC(=O)O)C(=O)O`, the Ki on Beta-hexosaminidase came out at 33 µM. In series [1], the inhibition result was “Active”. Also, the dissociation constant (Kd) in series [2] was found to be 1010 µM.

B1: Beta-hexosaminidase (Pseudomonas aeruginosa (strain ATCC 15692 / PAO1 / 1C / PRS 101 / LMG12228)), Q9HZK0 (protein)
chain: MQGSLMLDIGGTWLTAEDRQILRHPEVGGLIIFARNIEHPAQVRELCAAIRAIRPDLLLAVDQEGGRVQRLRQGFVRLPAMRAIADNPNAEELAEHCGWLMATEVQAVGLDLSFAPVLDLDHQRSAVVGSRAFEGDPERAALLAGAFIRGMHAAGMAATGKHFPGHGWAEADSHVAIPEDARSLEEIRRSDLVPFARLAGQLDALMPAHVIYPQVDPQPAGFSRRWLQEILRGELKFDGVIFSDDLSMAGAHVVGDAASRIEAALAAGCDMGLVCNDRASAELALAALQRLKVTPPSRLQRMRGKGYANTDYRQQPRWLEALSALRAAQLID
As for B1, in series [5], the Km was found to be 165 µM and the turnover number (kcat) is 0.77 s⁻¹. Besides, the kcat/Km in series [6] is 0.5 ×10⁴ /M/s.
